Key:
Rattus norvegicus [1] = experiment: Hypotensive activity in normotensive Wistar rat assessed as reduction of systolic blood pressure at 0.31 mg/kg, iv after 60 mins; format: functional, Artery
How it was run: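 Male normotensive Wistar rats (170–350 g) anaesthetised with thiopental 75 mg/kg ip; right carotid artery cannulated with heparinised saline-filled polyethylene tubing for pressure recording. After a 5 min stabilisation, compound given into the caudal vein at 1 mL/kg. Systolic pressure is recorded at 0, 5, 10, 20, 30 and 60 min, and the data are reported as mean ± SEM of five to six animals, with one-way ANOVA.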

Rattus norvegicus [2] = experiment: Antiarrhythmic activity in iv dosed Wistar rat adrenaline-induced arrhythmia model assessed as reduction of heart-rhythm disturbance administered 15 mins adrenaline-challenge; format: functional; details: 0.25 h
How it was run: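 Anaesthetised male Wistar rats (thiopental 75 mg/kg ip). Test compound iv at 1 mL/kg, given 15 min before adrenaline 20 µg/kg iv. Activity means no premature beats and inhibition of arrhythmia, judged against a control group. There were three dose groups of six rats. ED50 with confidence limits was calculated by the Litchfield–Wilcoxon method.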

Rattus norvegicus [3] = experiment: Cardiotoxicity in Wistar rat assessed as hear beats per min at 2.5 mg/kg, iv after 15 mins by ECG analysis; format: toxicity, organism-based; design: dose 2.5 mg/kg, route intravenous; details: in vivo, 0.25 h
How it was run: (§1)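 Male normotensive Wistar rats (170–350 g, groups of six) were anaesthetised. Compound was given iv at 1 mL/kg. ECG was recorded just before dosing and at 1, 5 and 15 min after, and PQ, QRS and QT intervals and heart rate were read. Groups were compared by one-way ANOVA.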

Rattus norvegicus [4] = experiment: Cardiotoxicity in Wistar rat assessed as QT interval at 2.5 mg/kg, iv after 15 mins by ECG analysis; format: toxicity, organism-based; design: dose 2.5 mg/kg, route intravenous; details: in vivo, 0.25 h; how it was run: as §1
Rattus norvegicus [5] = experiment: Cardiotoxicity in Wistar rat assessed as QRS interval at 2.5 mg/kg, iv after 15 mins by ECG analysis; format: toxicity, organism-based; design: dose 2.5 mg/kg, route intravenous; details: in vivo, 0.25 h; how it was run: as §1
Rattus norvegicus [6] = experiment: Cardiotoxicity in Wistar rat assessed as PQ interval at 2.5 mg/kg, iv after 15 mins by ECG analysis; format: toxicity, organism-based; design: dose 2.5 mg/kg, route intravenous; details: in vivo, 0.25 h; how it was run: as §1
Rattus norvegicus [7] = experiment: Cardiotoxicity in Wistar rat assessed as hear beats per min at 2.5 mg/kg, iv after 10 mins by ECG analysis; format: toxicity, organism-based; design: dose 2.5 mg/kg, route intravenous; details: in vivo
Rattus norvegicus [8] = experiment: Cardiotoxicity in Wistar rat assessed as QT interval at 2.5 mg/kg, iv after 10 mins by ECG analysis; format: toxicity, organism-based; design: dose 2.5 mg/kg, route intravenous; details: in vivo
Rattus norvegicus [9] = experiment: Cardiotoxicity in Wistar rat assessed as QRS interval at 2.5 mg/kg, iv after 10 mins by ECG analysis; format: toxicity, organism-based; design: dose 2.5 mg/kg, route intravenous; details: in vivo
Rattus norvegicus [10] = experiment: Cardiotoxicity in Wistar rat assessed as PQ interval at 2.5 mg/kg, iv after 10 mins by ECG analysis; format: toxicity, organism-based; design: dose 2.5 mg/kg, route intravenous; details: in vivo
Rattus norvegicus [11] = experiment: Cardiotoxicity in Wistar rat assessed as hear beats per min at 2.5 mg/kg, iv after 5 mins by ECG analysis; format: toxicity, organism-based; design: dose 2.5 mg/kg, route intravenous; details: in vivo; how it was run: as §1
Rattus norvegicus [12] = experiment: Cardiotoxicity in Wistar rat assessed as QT interval at 2.5 mg/kg, iv after 5 mins by ECG analysis; format: toxicity, organism-based; design: dose 2.5 mg/kg, route intravenous; details: in vivo; how it was run: as §1
Rattus norvegicus [13] = experiment: Cardiotoxicity in Wistar rat assessed as QRS interval at 2.5 mg/kg, iv after 5 mins by ECG analysis; format: toxicity, organism-based; design: dose 2.5 mg/kg, route intravenous; details: in vivo; how it was run: as §1
Rattus norvegicus [14] = experiment: Cardiotoxicity in Wistar rat assessed as PQ interval at 2.5 mg/kg, iv after 5 mins by ECG analysis; format: toxicity, organism-based; design: dose 2.5 mg/kg, route intravenous; details: in vivo; how it was run: as §1
[15] = Displacement of [3H]CGP-12177 from beta1-adrenergic receptor in rat cerebral cortex by liquid scintillation counting; format: tissue-based
How it was run: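 Rat cerebral cortex was homogenised in ice-cold 50 mM Tris-HCl pH 7.6 and spun at 20,000 g for 20 min at 0–4 °C, then washed once. Radioligands: [3H]prazosin 0.2 nM for α1, [3H]clonidine 2 nM for α2, [3H]CGP-12177 0.2 nM for β1. Test compounds were run at 7–8 concentrations from 10^-11 to 10^-4 M. Nonspecific binding was defined with phentolamine (α1), clonidine (α2) or propranolol (β1). Counting was by liquid scintillation, in duplicate. Ki was derived by Cheng–Prusoff from 2–3 experiments.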

Rattus norvegicus [16] = experiment: Hypotensive activity in normotensive Wistar rat assessed as reduction of diastolic blood pressure at 0.625 mg/kg, iv after 60 mins; format: functional, Artery
How it was run: (§2)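 Male normotensive Wistar rats were anaesthetised with thiopental 75 mg/kg ip. The right carotid artery was cannulated with heparinised saline for pressure recording. After 5 min of stabilisation, compound was injected into the tail vein at 1 mL/kg. Systolic and diastolic pressure were followed up to 60 min. Data are means ± SEM of 5–6 rats, analysed by one-way ANOVA.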

Rattus norvegicus [17] = experiment: Hypotensive activity in normotensive Wistar rat assessed as reduction of diastolic blood pressure at 0.625 mg/kg, iv after 20 mins; format: functional, Artery; how it was run: as §2
Rattus norvegicus [18] = experiment: Hypotensive activity in normotensive Wistar rat assessed as reduction of diastolic blood pressure at 1.25 mg/kg, iv after 30 mins; format: functional, Artery; how it was run: as §2

Row | Compound | Activity (Rattus norvegicus [1]) | ED50 (Rattus norvegicus [2]) | Activity (Rattus norvegicus [3]) | Activity (Rattus norvegicus [4]) | Activity (Rattus norvegicus [5]) | Activity (Rattus norvegicus [6]) | Activity (Rattus norvegicus [7]) | Activity (Rattus norvegicus [8]) | Activity (Rattus norvegicus [9]) | Activity (Rattus norvegicus [10]) | Activity (Rattus norvegicus [11]) | Activity (Rattus norvegicus [12]) | Activity (Rattus norvegicus [13]) | Activity (Rattus norvegicus [14]) | Ki [15] | Activity (Rattus norvegicus [16]) | Activity (Rattus norvegicus [17]) | Activity (Rattus norvegicus [18])
1 | COc1ccccc1N1CCN(CCCOc2cccc3c(=O)c4ccccc4oc23)CC1.Cl | 116 mmHg | 0.69 mg/kg | 295.7 bpm | 71.8 ms | 20.3 ms | 43.5 ms | 306.7 bpm | 69.8 ms | 20.6 ms | 43.2 ms | 314.4 bpm | 70 ms | 20.4 ms | 43 ms | 3.2 µM | 112 mmHg | 110.5 mmHg | 
2 | COc1ccccc1N1CCN(CC(COc2cccc3c(=O)c4ccccc4oc23)OC(C)=O)CC1.Cl (racemic) |  | 0.87 mg/kg | 366.3 bpm | 60 ms | 19 ms | 48 ms | 369 bpm | 60 ms | 19 ms | 48 ms | 375 bpm | 61.8 ms | 19 ms | 48 ms | 11.2 µM | 92 mmHg | 95.4 mmHg | 90.8 mmHg
3 | COc1ccccc1N1CCN(CC(O)COc2cccc3c(=O)c4ccccc4oc23)CC1.Cl (racemic) | 116 mmHg | 0.88 mg/kg | 303.3 bpm | 68.4 ms | 20.2 ms | 42.8 ms | 315.2 bpm | 68.2 ms | 19.8 ms | 43.3 ms | 341.2 bpm | 69.7 ms | 19.6 ms | 44.3 ms | 7.6 µM |  |  | 

— ChEMBL document CHEMBL2311390, “Synthesis and preliminary evaluation of pharmacological properties of some piperazine derivatives of xanthone” (Bioorg Med Chem, 2013)
